# Experimental data reported in ChEMBL document CHEMBL1126843, “Non-amine based analogues of lavendustin A as protein-tyrosine kinase inhibitors” (J Med Chem, 1993).
# Columns and labels:
# [1] = target: Tyrosine-protein kinase Lck (Homo sapiens, UniProt P06239); experiment: Inhibition of p56lck autophosphorylation; assay type: functional
# [2] = (§1) Inhibition of c-erb B-2/HER2/neu receptor; assay type: functional
# Procedure, shortened: (§2)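 HER2/neu immunoprecipitated from SK-BR-3 breast cancer cells (1-2 × 10^6 cells per assay) on plates coated with goat anti-mouse Ig and anti-HER2 mAb (20 μg/mL), blocked with gelatin/glycine. Lysates bound overnight on ice, then washed. Kinase reaction in 25 mM HEPES pH 7.2, 3 mM MnCl2, 20 mM MgCl2, 0.1% NP-40 and 1 µCi [γ-32P]ATP, 20 min at 25 °C. Products run on 7.5% reducing SDS-PAGE; inhibition calculated from densitometric band densities.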
# [3] = Inhibition of epidermal growth factor receptor (EGFR) autophosphorylation; assay type: functional
# [4] = as §1; procedure, shortened: as §2
# [5] = Inhibition of epidermal growth factor receptor (EGFR)
# Sequence of Tyrosine-protein kinase Lck (P06239 whole entry): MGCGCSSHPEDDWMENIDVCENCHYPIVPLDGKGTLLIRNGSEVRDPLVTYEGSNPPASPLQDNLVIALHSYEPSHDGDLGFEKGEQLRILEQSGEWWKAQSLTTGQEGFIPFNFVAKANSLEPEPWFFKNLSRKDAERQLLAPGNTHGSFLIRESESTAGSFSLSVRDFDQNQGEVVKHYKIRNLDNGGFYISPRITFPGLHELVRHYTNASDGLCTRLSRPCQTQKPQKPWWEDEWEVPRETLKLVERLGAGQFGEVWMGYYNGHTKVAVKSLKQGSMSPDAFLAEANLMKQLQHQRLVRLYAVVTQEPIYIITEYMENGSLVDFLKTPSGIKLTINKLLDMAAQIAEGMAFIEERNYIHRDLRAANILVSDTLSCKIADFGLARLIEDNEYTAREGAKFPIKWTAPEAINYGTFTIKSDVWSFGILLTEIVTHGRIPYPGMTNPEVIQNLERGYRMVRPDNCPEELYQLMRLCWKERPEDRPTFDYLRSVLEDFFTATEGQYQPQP
smiles,measurement,setting,value
O=C(O)c1cc(N(Cc2ccccc2O)Cc2cc(O)ccc2O)ccc1O [LAVENDUSTIN A],IC50,[1],8 µM
same,IC50,[2],9 µM
same,IC50,[3],7 µM
O=C(O)c1cc(/C=C/c2cc(O)ccc2O)ccc1O,IC50,[1],0.06 µM
same,IC50,[2],0.6 µM
same,IC50,[3],2 µM
O=C(O)c1cc(NCc2cc(O)ccc2O)ccc1O [LAVENDUSTIN C],IC50,[1],10 µM
same,IC50,[2],0.9 µM
same,IC50,[3],4 µM
O=C(O)c1cc(/C=C/c2ccc(O)c(O)c2)ccc1O,IC50,[2],0.2 µM
same,IC50,[3],5 µM
O=C(O)c1cc(/N=C/c2cc(O)ccc2O)ccc1O,IC50,[1],85 µM
same,IC50,[2],70 µM
same,IC50,[3],9 µM
O=C(O)c1cc(CCc2ccc(O)c(O)c2)ccc1O,IC50,[1],1 µM
same,IC50,[4],0.6 µM
same,IC50,[5],12 µM
O=C(O)c1cc(CCc2cc(O)ccc2O)ccc1O,IC50,[1],1 µM
same,IC50,[2],4 µM
same,IC50,[3],20 µM
